Assay results published in ChEMBL document CHEMBL4177653, “Identification of nitroimidazole-oxime derivatives targeting the polo-box domain of polo-like kinase 1” (Bioorg Med Chem, 2017).
Converted amounts (≈) assume the structure as drawn.

Tests used:
[1] = tested on: MGC-803; assay: Antiproliferative activity against human MGC803 cells after 72 hrs by MTT assay; format: functional, cell-based; conditions: MGC-803, 72 h
Procedure, shortened: (§1)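 Cells kept in high-glucose DMEM with L-glutamine, 10% FBS, penicillin/streptomycin, at 37 °C and 5% CO2. Seeded in 96-well plates and preincubated 48 h. Compounds added at preset concentrations (6 wells each; erlotinib as positive reference) for 72 h. MTT in PBS (2.5 mg/mL) added for 4 h, formazan dissolved in DMSO, A570 read. IC50 is the concentration leaving 50% of cells surviving. Mean ± SD of three independent experiments in triplicate.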

[2] = tested on: MCF7; assay: Antiproliferative activity against human MCF7 cells after 72 hrs by MTT assay; format: functional, cell-based; conditions: MCF7, 72 h; procedure, shortened: as §1
[3] = tested on: HeLa; assay: Antiproliferative activity against human HeLa cells after 72 hrs by MTT assay; format: functional, cell-based; procedure, shortened: as §1
[4] = tested on: HepG2; assay: Antiproliferative activity against human HepG2 cells after 72 hrs by MTT assay; format: functional, cell-based; conditions: HepG2, 72 h; procedure, shortened: as §1
[5] = Cytotoxicity against human 293T cells after 72 hrs by MTT assay; format: cell-based; conditions: HEK-293T cells
[6] = tested on: MGC-803; assay: Induction of apoptosis in human MGC803 cells assessed as late apoptotic cells at 0.01 uM after 24 hrs by Annexin V-FITC/propidium iodide staining-based flow cytometry (reference value: 0%); format: functional
[7] = tested on: MGC-803; assay: Induction of apoptosis in human MGC803 cells assessed as early apoptotic cells at 0.01 uM after 24 hrs by Annexin V-FITC/propidium iodide staining-based flow cytometry (reference value: 0.1%); format: functional
[8] = tested on: MGC-803; assay: Induction of apoptosis in human MGC803 cells assessed as necrotic cells at 0.01 uM after 24 hrs by Annexin V-FITC/propidium iodide staining-based flow cytometry (reference value: 0%); format: functional
[9] = tested on: MGC-803; assay: Induction of apoptosis in human MGC803 cells assessed as viable cells at 0.01 uM after 24 hrs by Annexin V-FITC/propidium iodide staining-based flow cytometry (reference value: 99.9%); format: functional; conditions: MGC-803, 24 h, read-out: Activity
[10] = tested on: MGC-803; assay: Induction of apoptosis in human MGC803 cells assessed as early apoptotic cells at 0.06 uM after 24 hrs by Annexin V-FITC/propidium iodide staining-based flow cytometry (reference value: 0.1%); format: functional
[11] = tested on: MGC-803; assay: Induction of apoptosis in human MGC803 cells assessed as late apoptotic cells at 0.06 uM after 24 hrs by Annexin V-FITC/propidium iodide staining-based flow cytometry (reference value: 0%); format: functional
[12] = tested on: MGC-803; assay: Induction of apoptosis in human MGC803 cells assessed as necrotic cells at 0.06 uM after 24 hrs by Annexin V-FITC/propidium iodide staining-based flow cytometry (reference value: 0%); format: functional
[13] = tested on: MGC-803; assay: Induction of apoptosis in human MGC803 cells assessed as viable cells at 0.06 uM after 24 hrs by Annexin V-FITC/propidium iodide staining-based flow cytometry (reference value: 99.9%); format: functional; conditions: MGC-803, 24 h, read-out: Activity
[14] = tested on: MGC-803; assay: Induction of apoptosis in human MGC803 cells assessed as early apoptotic cells at 0.12 uM after 24 hrs by Annexin V-FITC/propidium iodide staining-based flow cytometry (reference value: 0.1%); format: functional
[15] = tested on: MGC-803; assay: Induction of apoptosis in human MGC803 cells assessed as late apoptotic cells at 0.12 uM after 24 hrs by Annexin V-FITC/propidium iodide staining-based flow cytometry (reference value: 0%); format: functional
[16] = tested on: MGC-803; assay: Induction of apoptosis in human MGC803 cells assessed as necrotic cells at 0.12 uM after 24 hrs by Annexin V-FITC/propidium iodide staining-based flow cytometry (reference value: 0%); format: functional
[17] = tested on: MGC-803; assay: Induction of apoptosis in human MGC803 cells assessed as viable cells at 0.12 uM after 24 hrs by Annexin V-FITC/propidium iodide staining-based flow cytometry (reference value: 99.9%); format: functional; conditions: MGC-803, 24 h, read-out: Activity
[18] = tested on: MGC-803; assay: Induction of apoptosis in human MGC803 cells after 24 hrs by Annexin V-FITC/propidium iodide staining-based flow cytometry; format: functional, cell-based

Row | Compound | IC50 [1] | IC50 [2] | IC50 [3] | IC50 [4] | CC50 at 72 h [5] | further results
1 | Cc1nc([N+](=O)[O-])cn1C/C(=N/OC(=O)c1cccnc1)c1ccc(Br)cc1 | 0.01 µg/mL (≈ 0.0225 µM) | 0.78 µg/mL (≈ 1.76 µM) | 1.51 µg/mL (≈ 3.4 µM) | 0.73 µg/mL (≈ 1.64 µM) | 50 µg/mL (≈ 113 µM) | 
2 | CC1=CC(=O)C(C(C)C)=CC1=O [THYMOQUINONE] |  |  |  |  | 140 µg/mL (≈ 853 µM) | 
3 | Cc1nc([N+](=O)[O-])cn1C/C(=N/OC(=O)c1cccnc1Cl)c1ccc(Br)cc1 | 0.73 µg/mL (≈ 1.52 µM) | 0.76 µg/mL (≈ 1.59 µM) | 1.28 µg/mL (≈ 2.67 µM) | 0.76 µg/mL (≈ 1.59 µM) | 12000 µg/mL (≈ 25100 µM) | 
4 | Cc1cccc(C(=O)O/N=C(/Cn2cc([N+](=O)[O-])nc2C)c2ccc(Br)cc2)c1 | 3.25 µg/mL (≈ 7.11 µM) | 2.82 µg/mL (≈ 6.17 µM) | 12.3 µg/mL (≈ 27 µM) | 10.7 µg/mL (≈ 23.3 µM) | 1300 µg/mL (≈ 2840 µM) | 
5 | Cc1nc([N+](=O)[O-])cn1C/C(=N/OC(=O)c1ccncc1)c1ccc(Br)cc1 | 0.02 µg/mL (≈ 0.045 µM) | 0.87 µg/mL (≈ 1.96 µM) | 1.63 µg/mL (≈ 3.67 µM) | 0.81 µg/mL (≈ 1.82 µM) | 80 µg/mL (≈ 180 µM) | 
6 | Cc1nc([N+](=O)[O-])cn1C/C(=N/OC(=O)c1ccccc1Cl)c1ccc(Br)cc1 | 0.16 µg/mL (≈ 0.335 µM) | 1.27 µg/mL (≈ 2.66 µM) | 8.53 µg/mL (≈ 17.9 µM) | 1.33 µg/mL (≈ 2.78 µM) | 530 µg/mL (≈ 1110 µM) | 
7 | COc1ccccc1C(=O)O/N=C(/Cn1cc([N+](=O)[O-])nc1C)c1ccc(Br)cc1 | 3.53 µg/mL (≈ 7.46 µM) | 3.13 µg/mL (≈ 6.61 µM) | > 20 µg/mL | > 20 µg/mL | 500 µg/mL (≈ 1060 µM) | 
8 | Cc1nc([N+](=O)[O-])cn1C/C(=N\O)c1ccc(Br)cc1 | > 20 µg/mL | > 20 µg/mL | > 20 µg/mL | 17.4 µg/mL (≈ 51.3 µM) |  | 
9 | Cc1nc([N+](=O)[O-])cn1C/C(=N/OC(=O)c1ccc(Cl)nc1)c1ccc(Br)cc1 | 0.82 µg/mL (≈ 1.71 µM) | 0.79 µg/mL (≈ 1.65 µM) | 0.96 µg/mL (≈ 2.01 µM) | 0.71 µg/mL (≈ 1.48 µM) | 250 µg/mL (≈ 522 µM) | 
10 | Cc1nc([N+](=O)[O-])cn1C/C(=N/OC(=O)c1ccccc1Br)c1ccc(Br)cc1 | 2.63 µg/mL (≈ 5.04 µM) | 3.79 µg/mL (≈ 7.26 µM) | > 20 µg/mL | 4.38 µg/mL (≈ 8.39 µM) | 150 µg/mL (≈ 287 µM) | 
11 | Cc1nc([N+](=O)[O-])cn1C/C(=N/OC(=O)c1cccc(Cl)c1)c1ccc(Br)cc1 | 0.18 µg/mL (≈ 0.377 µM) | 0.84 µg/mL (≈ 1.76 µM) | 4.09 µg/mL (≈ 8.56 µM) | 1.15 µg/mL (≈ 2.41 µM) | 700 µg/mL (≈ 1470 µM) | 
12 | Cc1nc([N+](=O)[O-])cn1C/C(=N/OC(=O)c1ccc(Br)cc1)c1ccc(Br)cc1 | 1.48 µg/mL (≈ 2.83 µM) | 2.56 µg/mL (≈ 4.9 µM) | 5.67 µg/mL (≈ 10.9 µM) | 2.56 µg/mL (≈ 4.9 µM) | 330 µg/mL (≈ 632 µM) | 
13 | Cc1nc([N+](=O)[O-])cn1C/C(=N/OC(=O)c1cccc(Br)c1)c1ccc(Br)cc1 | 0.04 µg/mL (≈ 0.0766 µM) | 1.37 µg/mL (≈ 2.62 µM) | 2.57 µg/mL (≈ 4.92 µM) | 0.86 µg/mL (≈ 1.65 µM) | 180 µg/mL (≈ 345 µM) | 
14 | Cc1nc([N+](=O)[O-])cn1C/C(=N/OC(=O)c1ccccc1[N+](=O)[O-])c1ccc(Br)cc1 | 2.54 µg/mL (≈ 5.2 µM) | 7.13 µg/mL (≈ 14.6 µM) | 11.3 µg/mL (≈ 23.2 µM) | 6.59 µg/mL (≈ 13.5 µM) | 230 µg/mL (≈ 471 µM) | 
15 | Cc1ccc(C(=O)O/N=C(/Cn2cc([N+](=O)[O-])nc2C)c2ccc(Br)cc2)cn1 | 0.005 µg/mL (≈ 0.0109 µM) | 0.72 µg/mL (≈ 1.57 µM) | 0.86 µg/mL (≈ 1.88 µM) | 0.75 µg/mL (≈ 1.64 µM) | 8300 µg/mL (≈ 18100 µM) | Activity [6]: 28.1%; Activity [7]: 9.7%; Activity [8]: 1.2%; viability at 0.01 µM [9]: 61%; Activity [10]: 15.4%; Activity [11]: 43.2%; Activity [12]: 0.2%; viability at 0.06 µM [13]: 41.2%; Activity [14]: 16.9%; Activity [15]: 64.6%; Activity [16]: 0.1%; viability at 0.12 µM [17]: 18.4%; Activity [18]: Dose-dependent effect
16 | COc1ccc(C(=O)O/N=C(/Cn2cc([N+](=O)[O-])nc2C)c2ccc(Br)cc2)cc1 | 0.34 µg/mL (≈ 0.718 µM) | 3.15 µg/mL (≈ 6.66 µM) | 6.54 µg/mL (≈ 13.8 µM) | 1.25 µg/mL (≈ 2.64 µM) | 1600 µg/mL (≈ 3380 µM) | 
17 | Cc1nc([N+](=O)[O-])cn1C/C(=N/OC(=O)c1ccc(Cl)cc1)c1ccc(Br)cc1 | 0.45 µg/mL (≈ 0.942 µM) | 2.79 µg/mL (≈ 5.84 µM) | 8.79 µg/mL (≈ 18.4 µM) | 1.34 µg/mL (≈ 2.81 µM) | 230 µg/mL (≈ 481 µM) | 
18 | Cc1ccccc1C(=O)O/N=C(/Cn1cc([N+](=O)[O-])nc1C)c1ccc(Br)cc1 | 0.84 µg/mL (≈ 1.84 µM) | 2.15 µg/mL (≈ 4.7 µM) | 9.76 µg/mL (≈ 21.3 µM) | 2.37 µg/mL (≈ 5.18 µM) | 3800 µg/mL (≈ 8310 µM) | 
19 | Cc1nc([N+](=O)[O-])cn1C/C(=N/OC(=O)c1ccc(F)cc1)c1ccc(Br)cc1 | 1.24 µg/mL (≈ 2.69 µM) | 2.12 µg/mL (≈ 4.6 µM) | 7.24 µg/mL (≈ 15.7 µM) | 1.22 µg/mL (≈ 2.65 µM) | 23000 µg/mL (≈ 49900 µM) | 
20 | Cc1ccc(C(=O)O/N=C(/Cn2cc([N+](=O)[O-])nc2C)c2ccc(Br)cc2)cc1 | 0.81 µg/mL (≈ 1.77 µM) | 1.54 µg/mL (≈ 3.37 µM) | 0.96 µg/mL (≈ 2.1 µM) | 0.96 µg/mL (≈ 2.1 µM) | 270 µg/mL (≈ 590 µM) | 
21 | Cc1nc([N+](=O)[O-])cn1C/C(=N/OC(=O)c1ccccc1)c1ccc(Br)cc1 | 3.66 µg/mL (≈ 8.26 µM) | > 20 µg/mL | > 20 µg/mL | 14 µg/mL (≈ 31.5 µM) | 32000 µg/mL (≈ 72200 µM) | 
22 | O=c1[nH]cc(F)c(=O)[nH]1 [FLUOROURACIL] | 1.8 µg/mL (≈ 13.8 µM) | 2.19 µg/mL (≈ 16.8 µM) | 3.82 µg/mL (≈ 29.4 µM) | 2.24 µg/mL (≈ 17.2 µM) |  | 
23 | Cc1nc([N+](=O)[O-])cn1C/C(=N/OC(=O)c1cccc(F)c1)c1ccc(Br)cc1 | 0.21 µg/mL (≈ 0.455 µM) | 1.87 µg/mL (≈ 4.05 µM) | 4.55 µg/mL (≈ 9.86 µM) | 0.97 µg/mL (≈ 2.1 µM) | 530 µg/mL (≈ 1150 µM) | 
24 | Cc1nc([N+](=O)[O-])cn1C/C(=N/OC(=O)c1ccc([N+](=O)[O-])cc1)c1ccc(Br)cc1 | 0.37 µg/mL (≈ 0.758 µM) | 0.86 µg/mL (≈ 1.76 µM) | 12.4 µg/mL (≈ 25.4 µM) | 1.43 µg/mL (≈ 2.93 µM) | 160 µg/mL (≈ 328 µM) | 
25 | COc1ccc(C(=O)O/N=C(/Cn2cc([N+](=O)[O-])nc2C)c2ccc(Br)cc2)cn1 | 0.03 µg/mL (≈ 0.0633 µM) | 0.89 µg/mL (≈ 1.88 µM) | 2.35 µg/mL (≈ 4.95 µM) | 0.92 µg/mL (≈ 1.94 µM) | 980 µg/mL (≈ 2070 µM) | 
